Measurements: ChEMBL document CHEMBL4052637, “Discovery and Characterization of R/S-N-3-Cyanophenyl-N'-(6-tert-butoxycarbonylamino-3,4-dihydro-2,2-dimethyl-2H-1-benzopyran-4-yl)urea, a New Histone Deacetylase Class III Inhibitor Exerting Antiproliferative Activity against Cancer Cell Lines” (J Med Chem, 2017)
Activity calls are given as the source filed them. The rule behind the calls is not given here.

Key:
[1] = Potency index, ratio of sirtinol IC50 to test compound IC50 for human U373 cells; assay type: functional, U-373MG ATCC
U-373MG ATCC = experiment: Cell cycle arrest in human U373 cells assessed as accumulation at sub-G1 phase at IC50 for MTT assay after 24 to 48 hrs by propidium iodide staining-based flow cytometry; assay type: functional
Outline: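 Cells were exposed to compound at the IC50 for each line from the 72 h MTT assay, or to a reference HDAC inhibitor at 2 μM. Cell cycle distribution was analyzed after 24 and 48 h. Results are mean ± SD of three independent experiments, with p values against control cells.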

Hs 683 [2] = experiment: Antitumor activity against CM-Dil fluorescent dye labeled human Hs683 cells xenografted in zebrafish embryo at 10 uM preincubated with tumor for 36 hrs followed by tumor implantation in zebra fish yolk sac measured after 72 hrs by fluorescence microscopy; assay type: functional, cell-based
Outline: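 Cells were pretreated in vitro at 5 or 10 μM for 30 or 36 h and labeled with CM-DiI 2 h before injection. Then 100–200 cells were injected into the yolk sac of wild-type zebrafish 48 h post-fertilization, anesthetized in 0.02% tricaine. Embryos were kept 72 h at 28.5 °C in Danieau solution with 0.003% phenylthiourea, and fluorescence was quantified in eight fish per condition.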

SNB-75 = experiment: Growth inhibition of human SNB75 cells after 48 hrs by SRB assay; assay type: functional; conditions: SNB-75, 48 h
A2780 = experiment: Antiproliferative activity against human A2780 cells after 72 hrs by MTT assay; assay type: functional, cell-based
Outline: (§1)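 MTT assay: cells in RPMI 1640 with 10% heat-inactivated FCS at 37 °C and 5% CO2 were seeded 24 h before treatment. They were exposed 72 h to compound at 0.01–100 μM, with DMSO as solvent.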

[3] = Selectivity index, ratio of IC50 for mouse astrocytes to IC50 for human T98G cells
HL-60(TB) = experiment: Growth inhibition of human HL-60(TB) cells after 48 hrs by SRB assay; assay type: functional; conditions: HL-60, 48 h
[4] = biological target: T1, NAD-dependent protein deacetylase sirtuin-1 (Homo sapiens) (UniProt Q96EB6); experiment: Inhibition of SIRT1 in human Hs683 cells assessed as increase of histone H4 acetylation after 8 hrs by Western blotting method; assay type: cell-based
T1 sequence (whole entry): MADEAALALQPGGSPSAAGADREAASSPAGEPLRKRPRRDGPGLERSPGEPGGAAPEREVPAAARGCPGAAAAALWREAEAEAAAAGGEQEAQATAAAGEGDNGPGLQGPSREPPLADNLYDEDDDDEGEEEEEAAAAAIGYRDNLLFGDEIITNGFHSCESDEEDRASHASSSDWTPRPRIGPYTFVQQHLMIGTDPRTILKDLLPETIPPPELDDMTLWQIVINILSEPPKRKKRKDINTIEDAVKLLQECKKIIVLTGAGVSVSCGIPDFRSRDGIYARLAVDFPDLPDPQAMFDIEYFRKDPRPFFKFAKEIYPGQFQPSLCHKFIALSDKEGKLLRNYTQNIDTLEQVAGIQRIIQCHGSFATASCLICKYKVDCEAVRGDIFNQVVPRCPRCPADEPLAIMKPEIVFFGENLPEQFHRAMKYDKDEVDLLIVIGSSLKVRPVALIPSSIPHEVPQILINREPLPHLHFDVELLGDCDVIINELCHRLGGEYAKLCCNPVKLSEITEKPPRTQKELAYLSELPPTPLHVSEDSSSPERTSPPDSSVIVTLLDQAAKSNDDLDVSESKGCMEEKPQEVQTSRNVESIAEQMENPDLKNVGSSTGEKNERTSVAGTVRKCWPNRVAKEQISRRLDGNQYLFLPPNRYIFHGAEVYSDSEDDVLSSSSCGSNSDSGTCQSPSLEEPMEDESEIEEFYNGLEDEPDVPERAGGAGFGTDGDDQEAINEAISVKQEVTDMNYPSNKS

[5] = biological target: Histone deacetylase 8 (Homo sapiens) (UniProt Q9BY41); experiment: Inhibition of recombinant human HDAC8 expressed in Escherichia coli at 0.1 to 100 uM using Fluor-de-Lys-HDAC8 as substrate after 15 mins by fluorescence assay
[6] = Selectivity index, ratio of IC50 for mouse astrocytes to IC50 for human Hs683 cells
CAKI-1 = experiment: Growth inhibition of human Caki1 cells after 48 hrs by SRB assay; assay type: functional; conditions: CAKI-1, 48 h
Hs 683 [7] = experiment: Induction of apoptosis in human Hs683 cells at 10 uM after 72 hrs by TUNEL method relative to control; assay type: functional
[8] = Cytostatic activity against human U373 cells at 10 uM after 72 hrs by quantitative videomicroscopy relative to control; assay type: functional, U-373MG ATCC
Outline: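 Cells were grown in 25 cm2 flasks, and phase-contrast images were recorded every 4 min over 72 h, in triplicate. Global growth is cell count on the last image divided by cell count on the first, at 24, 48 and 72 h. The GGR index is treated GG divided by control GG.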

Hs 683 [9] = experiment: Antiproliferative activity against human Hs683 cells after 72 hrs by MTT assay; assay type: functional, cell-based; conditions: Hs 683, 72 h; outline: as §1
UACC-62 = experiment: Growth inhibition of human UACC62 cells after 48 hrs by SRB assay; assay type: functional; conditions: UACC-62, 48 h
OVCAR-5 = experiment: Growth inhibition of human OVCAR5 cells after 48 hrs by SRB assay; assay type: functional; conditions: OVCAR-5, 48 h
[10] = biological target: NAD-dependent protein deacetylase sirtuin-3, mitochondrial (Homo sapiens, UniProt Q9NTG7); experiment: Inhibition of N-terminal His-tagged recombinant human SIRT-3 expressed in Escherichia coli using Fluor-de-Lys-SIRT1 as substrate after 15 mins by fluorescence assay
[11] = Potency index, ratio of AGK2 IC50 to test compound IC50 for human U373 cells; assay type: functional, U-373MG ATCC
Hs 683 [12] = experiment: Potency index, ratio of AGK2 IC50 to test compound IC50 for human Hs683 cells; assay type: functional
SF-268 = experiment: Growth inhibition of human SF268 cells after 48 hrs by SRB assay; assay type: functional; conditions: SF-268, 48 h
Hs 683 [13] = experiment: Potency index, ratio of sirtinol IC50 to test compound IC50 for human Hs683 cells; assay type: functional
HCC 2998 = experiment: Growth inhibition of human HCC2998 cells after 48 hrs by SRB assay; assay type: functional; conditions: HCC 2998, 48 h
HCT-116 = experiment: Antiproliferative activity against human HCT116 cells expressing wild type p53 after 72 hrs by MTT assay; assay type: functional, cell-based; outline: as §1
786-0 = experiment: Growth inhibition of human 786-0 cells after 48 hrs by SRB assay; assay type: functional; conditions: 786-0, 48 h
SF-539 = experiment: Growth inhibition of human SF539 cells after 48 hrs by SRB assay; assay type: functional; conditions: SF-539, 48 h
Hs 683 [14] = experiment: Inhibition of 3D tumor-like growth of human Hs683 cells assessed as decrease in ATP level at 5 to 10 uM treated for 24 hrs measured after 96 hrs by CellTiter-Glo assay; assay type: functional, cell-based
Outline: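 Spheroids were grown from a starting suspension of 1 × 10^3 cells in 25 μL. Cells were pretreated 24 h with compound, then left untreated for 96 h. Spheroids were harvested and mixed with CellTiter-Glo 3D reagent, shaken 5 min and stabilized 25 min, then luminescence was read. Mean ± SD of three independent experiments.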

Sequence of NAD-dependent protein deacetylase sirtuin-3, mitochondrial (Q9NTG7 whole entry): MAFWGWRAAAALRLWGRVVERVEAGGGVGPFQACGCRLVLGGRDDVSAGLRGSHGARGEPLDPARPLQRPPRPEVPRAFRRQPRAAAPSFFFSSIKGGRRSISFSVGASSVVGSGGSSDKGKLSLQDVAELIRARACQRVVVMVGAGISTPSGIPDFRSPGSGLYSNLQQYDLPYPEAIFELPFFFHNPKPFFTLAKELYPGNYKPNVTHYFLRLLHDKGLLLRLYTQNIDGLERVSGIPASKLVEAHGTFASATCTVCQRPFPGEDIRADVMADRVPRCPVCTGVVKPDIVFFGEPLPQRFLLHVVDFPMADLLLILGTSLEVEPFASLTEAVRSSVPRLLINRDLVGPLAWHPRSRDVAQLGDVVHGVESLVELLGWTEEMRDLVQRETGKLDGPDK
Sequence of Histone deacetylase 8 (Homo sapiens) (Q9BY41 whole entry): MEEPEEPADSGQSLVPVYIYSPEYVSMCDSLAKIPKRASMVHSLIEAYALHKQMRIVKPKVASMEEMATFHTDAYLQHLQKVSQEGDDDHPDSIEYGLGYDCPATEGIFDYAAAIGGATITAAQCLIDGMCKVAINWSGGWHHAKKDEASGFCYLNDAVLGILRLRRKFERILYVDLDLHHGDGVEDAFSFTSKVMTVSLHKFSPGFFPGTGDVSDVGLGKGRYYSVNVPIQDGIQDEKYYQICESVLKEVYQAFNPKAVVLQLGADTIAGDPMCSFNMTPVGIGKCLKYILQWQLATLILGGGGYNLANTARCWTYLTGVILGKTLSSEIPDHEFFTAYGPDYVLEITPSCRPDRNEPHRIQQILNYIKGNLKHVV

Question: For CC(C)(C)OC(=O)Nc1ccc2c(c1)C(NC(=O)Nc1cccc(C#N)c1)CC(C)(C)O2 (stereo unspecified), which “Ratio IC50” value [1] is on record?
Answer: 6

Question: And the Activity (U-373MG ATCC)?
Answer: inactive

Question: What about the Activity (Hs 683 [2]) of the same compound?
Answer: Active

Question: And the GI50 (SNB-75)?
Answer: 5.89 µM

Question: And the Activity (A2780)?
Answer: Active

Question: And the “Ratio IC50” value [3]?
Answer: >10

Question: And the GI50 (HL-60(TB))?
Answer: 2.57 µM

Question: And the inhibition [4]?
Answer: Dose-dependent effect

Question: And the inhibition [5]?
Answer: inactive

Question: What about the “Ratio IC50” value [6] of the same compound?
Answer: >10

Question: And the GI50 (CAKI-1)?
Answer: 2.45 µM

Question: And the Activity (Hs 683 [7])?
Answer: 25%

Question: And the Activity [8]?
Answer: 70%

Question: What about the IC50 (Hs 683 [9]) of the same compound?
Answer: 4 to 5.8 µM

Question: And the GI50 (UACC-62)?
Answer: 1 µM

Question: What about the GI50 (OVCAR-5) of the same compound?
Answer: 33.9 µM

Question: And the IC50 [10]?
Answer: > 200 µM

Question: What about the “Ratio IC50” value [11] of the same compound?
Answer: 6 - 14

Question: And the “Ratio IC50” value (Hs 683 [12])?
Answer: 6 - 14

Question: What about the GI50 (SF-268) of the same compound?
Answer: 5.01 µM

Question: What about the “Ratio IC50” value (Hs 683 [13]) of the same compound?
Answer: 6

Question: What about the GI50 (HCC 2998) of the same compound?
Answer: 5.13 µM

Question: And the Activity (HCT-116)?
Answer: Active

Question: What about the GI50 (786-0) of the same compound?
Answer: 7.59 µM

Question: And the GI50 (SF-539)?
Answer: 6.61 µM

Question: And the inhibition (Hs 683 [14])?
Answer: Active
